From PubChem BioAssay
KCNQ1 act = human KCNQ1 channel potentiation or activation. P51787. CHO-K1 KCNQ1, thallium flux FluxOR fluorescence; hits give high values. B-score at 10 µM. 310,000 compounds, 0.35% hits;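 active = fluorescence ratio B-score, a plate-corrected score, at least three library SD, with initial intensity B-score within 5 SD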
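System: Stable KCNQ1 CHO-K1 line | Incubation: 90 min dye loading and 20 min compound exposure, both at room temperature | Measure: Ratio B score | Medium: Assay buffer for compound exposure, DMSO matched across wells | Compound dosing: Single-concentration screen | Probe or stimulus: K+/Tl+ depolarizing stimulus | Measured by: Kinetic FluxOR fluorescence, 10 s baseline plus 110 s post-stimulus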
KCNQ1 block = inhibitors of human KCNQ1 potassium channel. P51787. CHO-K1 KCNQ1, FluxOR thallium flux fluorescence; hits give high values. B-score at 10 µM. 310,000 compounds, 1.3% hits;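 active = compounds whose thallium flux B-score, printed positive for inhibition, exceeds three library SD while starting fluorescence stays within three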;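 also: channel opened by potassium depolarization with thallium stimulus after 20 min compound exposure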
KCNK9 inh = blocks the human KCNK9 two-pore domain potassium channel; HEK293 KCNK9, FluxOR thallium flux fluorescence; hits give low values; B-score at 10 µM; 310,000 compounds, 1.2% hits;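 active = ratio B-score over 3 SD below the library mean, with starting fluorescence within 5 SD of its mean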;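 also: negative B-score means less thallium flux so channel inhibition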
Target sequence (Q9NPC2 whole entry, looked up, the tested form may be a part): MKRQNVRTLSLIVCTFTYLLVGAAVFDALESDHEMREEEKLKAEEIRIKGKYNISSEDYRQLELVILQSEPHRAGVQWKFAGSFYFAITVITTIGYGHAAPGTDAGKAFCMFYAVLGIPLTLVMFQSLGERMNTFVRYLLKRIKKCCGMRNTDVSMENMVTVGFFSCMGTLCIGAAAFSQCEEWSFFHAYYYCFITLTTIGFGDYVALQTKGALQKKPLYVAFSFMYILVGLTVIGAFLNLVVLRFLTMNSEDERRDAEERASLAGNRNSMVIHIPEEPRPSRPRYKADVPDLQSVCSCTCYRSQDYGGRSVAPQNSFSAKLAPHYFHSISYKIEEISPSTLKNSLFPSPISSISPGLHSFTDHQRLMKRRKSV
Kir21 inh = blocks the mouse Kir2.1 inward-rectifier potassium channel | HEK293-Kir2.1, FluxOR thallium flux fluorescence; hits give low values | B-score at 10 µM | AID 1672 | 310,000 compounds, 0.85% hits | P35561;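 active = fluorescence ratio B-score at or below minus 3 SD of library scores, with starting-brightness B-score within 2 SD, cut at about -4.2 in these data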;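 also: channel flux triggered by added potassium and thallium sulfate stimulus; B-score of peak minus minimum fluorescence over baseline after thallium stimulus; more negative B-score means stronger Kir2.1 block with less thallium influx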
hERG protect = shields human hERG channel from block by proarrhythmic agents | CHO-hERG, FluxOR thallium flux, dofetilide IC70 present | AID 1511 | 310,000 compounds, 0.51% hits | activation (rescue from dofetilide block), less the hit threshold, % at 10 µM;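 active = activation above the mean of controls blocked by dofetilide plus 5 SD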;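 also: thallium influx through hERG after potassium depolarization seen as dye fluorescence rise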
KCNK3 block = human KCNK3 channel inhibition, primary screen; O14649; CHO-KCNK3 thallium flux, FluxOR fluorescence; hits give low values; B-score at 10 µM; 340,000 compounds, 0.84% hits;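 active = B-score under library mean minus 4 SD, starting fluorescence ratio at most library mean plus 5 SD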;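 also: more negative B-score means stronger inhibition of thallium flux through KCNK3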
Target sequence (O14649 whole entry, looked up): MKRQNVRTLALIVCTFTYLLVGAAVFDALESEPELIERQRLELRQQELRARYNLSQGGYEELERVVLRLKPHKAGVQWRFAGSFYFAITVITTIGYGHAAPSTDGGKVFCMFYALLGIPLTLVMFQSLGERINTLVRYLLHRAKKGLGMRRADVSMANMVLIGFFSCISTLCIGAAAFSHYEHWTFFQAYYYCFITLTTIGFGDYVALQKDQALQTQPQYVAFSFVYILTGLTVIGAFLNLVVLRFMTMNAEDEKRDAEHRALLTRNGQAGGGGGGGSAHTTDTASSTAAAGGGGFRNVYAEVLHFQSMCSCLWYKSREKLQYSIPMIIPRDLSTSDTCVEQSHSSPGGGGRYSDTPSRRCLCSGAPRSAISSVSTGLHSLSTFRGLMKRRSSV
KCNK9 inh conf = human KCNK9 inhibitor confirmation | shares compounds with KCNK9 inh | HEK293 KCNK9 cells, FluxOR thallium flux fluorescence | inhibition, % at 10 µM | 4,900 compounds, 43% hits;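 active = thallium signal inhibited by more than 5 SD of the compound-free buffer control wells, on both duplicate plates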
Kir2-1 spec = tests whether KCNK9 modulators also affect mouse Kir2.1. inhibition, % at 10 µM. Kir2.1 cells, FluxOR thallium flux fluorescence. shares compounds with KCNK9 inh. AID 492993. 4,900 compounds, 4% hits;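 active = thallium signal drop more than 5 SD beyond the mean of the no-compound control wells, seen in both duplicate plates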;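 also: signal is fluorescence rise after thallium addition divided by baseline fluorescence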
KCNK9 uninduced = second counter-screen for KCNK9 modulators: effect in non-induced cells. shares compounds with KCNK9 inh. 4,900 compounds, 40% hits. AID 492997. inhibition, % at 10 µM. non-induced KCNK9-HEK293, FluxOR thallium flux;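 active = thallium signal drop beyond 5 SD of the untreated control mean, on both duplicate plates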
Each line names hits and unclear results; the compound was inactive in the other large screens (follow-up assays come after a bar, where shown). Most compounds without a hit are left out; they make up all but 3.7% or so of the library.

Cc1ccc(NC(=O)CN(C)C(=O)c2ccccc2Sc2ccccc2C#N)cc1	none
O=C(Nc1ccc2c(c1)OCO2)c1ccc(Br)c(S(=O)(=O)N2CCCC2)c1	KCNK9 inh -8.73 | KCNK9 inh conf inactive | Kir2-1 spec inactive | KCNK9 uninduced inactive
Cc1cccc(N2CCN(CC(=O)NCc3ccc(Cl)cc3)CC2)c1C	none | KCNK9 inh conf inactive | Kir2-1 spec inactive | KCNK9 uninduced inactive
Cc1ccc(-c2nnc(CSc3nnc(COc4ccccc4)n3-c3ccccc3)o2)cc1	none
Cc1nn2c(NCC(C)C)c3c(nc2c1-c1ccccc1)CCC3	none
CC(C)(C)c1ccc(OCC(=O)NNC(=S)NC(=O)c2ccco2)c(Br)c1	KCNQ1 act 56 | KCNK9 inh conf inactive | Kir2-1 spec inactive | KCNK9 uninduced inactive
O=C(CSc1nc2c(cnn2-c2ccccc2)c(=O)[nH]1)N1N=C(c2cccs2)CC1c1ccc(F)cc1 (stereo not drawn)	KCNK9 inh -14 | KCNK9 inh conf inactive | Kir2-1 spec inactive | KCNK9 uninduced inactive
COc1ccc(-c2cc(C(=O)N/N=C(\C)c3cccnc3)c3cc(C)ccc3n2)cc1OC	none
CCCCOC(=O)CSC(=S)N(C)Cc1cccs1	none | KCNK9 inh conf inactive | Kir2-1 spec inactive | KCNK9 uninduced inactive
Nc1c(S(=O)(=O)c2cccs2)c2nc3ccccc3nc2n1Cc1ccc2c(c1)OCO2	KCNK9 inh -12 | KCNK9 inh conf 32% | Kir2-1 spec inactive | KCNK9 uninduced 40%
O=S(=O)(Nc1nc2ccccc2nc1N1CCc2ccccc2C1)c1ccc(Cl)cc1	KCNK9 inh -12.3 | KCNK9 inh conf 46.0% | Kir2-1 spec inactive | KCNK9 uninduced inactive
CN(C)C(=O)c1ccc(NC(=O)c2sccc2-c2ccccc2)cc1	none
CCC(C(=O)O)N1C(=O)/C(=C/C(C)=C/c2ccccc2)SC1=S (stereo not drawn)	none | KCNK9 inh conf inactive | Kir2-1 spec inactive | KCNK9 uninduced inactive
COc1cccc(C(=O)NCC(c2ccco2)N2CCc3ccccc3C2)c1 (stereo not drawn)	KCNK9 inh -10 | KCNK9 inh conf 38% | Kir2-1 spec inactive | KCNK9 uninduced inactive
Cc1occc1-c1nnc(SCC(=O)NC2CC2)n1C(C)C	none
Cc1ccc2oc(C(=O)N(C)Cc3ccon3)c(C)c2c1	none
O=S(=O)(c1cccs1)N1CCC(CO)(Cc2ccc(Cl)cc2)CC1	none
Cc1noc(C)c1CSCC(=O)N(C)CC(=O)Nc1ccc(Cl)c(C(F)(F)F)c1	KCNK9 inh -10 | KCNK9 inh conf 52% | Kir2-1 spec inactive | KCNK9 uninduced 24%
NS(=O)(=O)c1ccc(NC(=O)CSc2nc(Nc3ccccc3)nc(N3CCOCC3)n2)cc1	none
CCN(CC)c1ccc(/C=N/Nc2cccc(C)c2)c(O)c1	none | KCNK9 inh conf inactive | Kir2-1 spec inactive | KCNK9 uninduced inactive
O=C(NCCc1cccnc1)C1CCC(=O)N(CCc2cccc(F)c2)C1 (stereo not drawn)	none
Oc1[nH]c2ccc(Br)cc2c1N=NC(=S)Nc1ccc(F)cc1	none
COc1ccc(-c2nc(CS(=O)CC(=O)N3CCN(C)CC3)c(C)o2)cc1 (stereo not drawn)	none
NCCCNc1nc(N)c([N+](=O)[O-])c(NC2CCCCC2)n1	none
CN(Cc1ccccc1)c1nc(N)c([N+](=O)[O-])c(NCc2ccccc2)n1	KCNK9 inh -10, Kir21 inh -4.5 | KCNK9 inh conf 57% | Kir2-1 spec inactive | KCNK9 uninduced 57%
O=c1nc(SCc2ccc(Cl)cc2)nc(-c2ccccc2)[nH]1	none | KCNK9 inh conf inactive | Kir2-1 spec inactive | KCNK9 uninduced inactive
O=C(c1ccc(Cl)c(S(=O)(=O)N2CCc3ccccc32)c1)N1CCN(c2ccccc2O)CC1	none (no result: KCNQ1 act, KCNQ1 block, KCNK9 inh, Kir21 inh, hERG protect)
CCCCC[C@H]1CN(Cc2ccccc2)C(=O)[C@@H]1CC(=O)NCc1ccc(OC)cc1	none | KCNK9 inh conf inactive | Kir2-1 spec inactive | KCNK9 uninduced 28%
NNC(=O)C(=O)/C=C1\NC2(CCCC2)Cc2ccccc21	none
O=C(c1cccs1)N1CCCC(N2CCN(c3cccc(C(F)(F)F)c3)CC2)C1 (stereo not drawn)	none | KCNK9 inh conf inactive | Kir2-1 spec inactive | KCNK9 uninduced inactive
COCCN(C(=O)COC(=O)c1ccccc1Oc1ccccc1)c1c(N)n(Cc2ccccc2)c(=O)[nH]c1=O	none
CCOC(=O)c1c(-c2ccccc2)csc1NC(=O)c1cc(S(=O)(=O)N2CCOCC2)ccc1C	none | KCNK9 inh conf inactive | Kir2-1 spec inactive | KCNK9 uninduced inactive
CC1C(=O)C(C)C(c2cc(Br)ccc2O)NC1c1cc(Br)ccc1O (stereo not drawn)	none (no result: KCNQ1 act, KCNQ1 block, KCNK9 inh, Kir21 inh, hERG protect)
Clc1cccc(C2CCN(Cc3nc(COc4ccccc4)no3)C2)c1 (stereo not drawn)	none | KCNK9 inh conf inactive | Kir2-1 spec inactive | KCNK9 uninduced inactive
CCOC(=O)c1cnc2ccc(OC)cc2c1NCc1ccccc1	none | KCNK9 inh conf inactive | Kir2-1 spec inactive | KCNK9 uninduced inactive
Cc1cc2nc(-c3ccc4c(c3)CCC4)ccn2n1	none | KCNK9 inh conf inactive | Kir2-1 spec inactive | KCNK9 uninduced inactive
CCN(CC)CCn1c2c(c(SCC(=O)Nc3cc(C)on3)nc1=O)CCCC2	none
Cc1ccc(COc2ccc(/C=N/O)cc2)cc1	none
Cc1cccc(-c2nc(CSCC(=O)NCc3cccs3)c(C)o2)c1	none | KCNK9 inh conf inactive | Kir2-1 spec inactive | KCNK9 uninduced inactive
COc1ccc2c(c1)-c1c(sn(-c3ccc(OC)c(OC)c3)c1=S)C(C)(C)N2	none | KCNK9 inh conf inactive | Kir2-1 spec inactive | KCNK9 uninduced inactive
Cc1cc(C(=O)N2CCCC(C(=O)c3ccc4ccccc4c3)C2)nn1C (stereo not drawn)	none | KCNK9 inh conf inactive | Kir2-1 spec inactive | KCNK9 uninduced inactive
OCC1(Cc2ccc(Cl)cc2)CCN(Cc2ccc(F)c(F)c2)CC1	none
COC(=O)c1ccc(C(=O)OC)c(NC(=O)C2CCCO2)c1 (stereo not drawn)	none
CCOc1ccc(CSC(=N)N)cc1Cl	none
O=C(c1ccc2c(c1)OCO2)C1CCCN(Cc2ccc3cccc(F)c3n2)C1 (stereo not drawn)	none | KCNK9 inh conf inactive | Kir2-1 spec inactive | KCNK9 uninduced inactive
CCOc1ccccc1N1CCN(C/C=C/c2ccc(N(C)C)cc2)CC1	none | KCNK9 inh conf inactive | Kir2-1 spec inactive | KCNK9 uninduced inactive
CN1OC(c2ccccc2)=C(CO)C1c1ccccc1 (stereo not drawn)	none
COc1ccc(/C=C/C(=O)Nc2ccccc2C(=O)N2CCCC2)cc1	none
COc1ccc(C(=O)COC(=O)C(CCSC)NS(=O)(=O)c2ccc(Cl)cc2)cc1 (stereo not drawn)	none | KCNK9 inh conf inactive | Kir2-1 spec inactive | KCNK9 uninduced inactive
CCCCOC(=O)C1C2CCC(O2)C1C(=O)OCC (stereo not drawn)	none (no result: KCNQ1 act, KCNQ1 block, KCNK9 inh, Kir21 inh, hERG protect)
